Most compounds without a hit are left out; they make up all but 2.1% or so of the library.
TLR4-MyD88 BLA: inhibitors of human TLR4-MyD88 binding; O00206+Q99836; HeLa CL3-4 TLR4/MyD88 BLA complementation, FRET ratio; inhibition, % at 8.4 µM; actives 0.18% (n = 200,000); AID 861; in the data active = inhibition above about 25%;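 note: 0% = vehicle and 100% = reference inhibitor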
Target sequence (O00206 whole entry, looked up): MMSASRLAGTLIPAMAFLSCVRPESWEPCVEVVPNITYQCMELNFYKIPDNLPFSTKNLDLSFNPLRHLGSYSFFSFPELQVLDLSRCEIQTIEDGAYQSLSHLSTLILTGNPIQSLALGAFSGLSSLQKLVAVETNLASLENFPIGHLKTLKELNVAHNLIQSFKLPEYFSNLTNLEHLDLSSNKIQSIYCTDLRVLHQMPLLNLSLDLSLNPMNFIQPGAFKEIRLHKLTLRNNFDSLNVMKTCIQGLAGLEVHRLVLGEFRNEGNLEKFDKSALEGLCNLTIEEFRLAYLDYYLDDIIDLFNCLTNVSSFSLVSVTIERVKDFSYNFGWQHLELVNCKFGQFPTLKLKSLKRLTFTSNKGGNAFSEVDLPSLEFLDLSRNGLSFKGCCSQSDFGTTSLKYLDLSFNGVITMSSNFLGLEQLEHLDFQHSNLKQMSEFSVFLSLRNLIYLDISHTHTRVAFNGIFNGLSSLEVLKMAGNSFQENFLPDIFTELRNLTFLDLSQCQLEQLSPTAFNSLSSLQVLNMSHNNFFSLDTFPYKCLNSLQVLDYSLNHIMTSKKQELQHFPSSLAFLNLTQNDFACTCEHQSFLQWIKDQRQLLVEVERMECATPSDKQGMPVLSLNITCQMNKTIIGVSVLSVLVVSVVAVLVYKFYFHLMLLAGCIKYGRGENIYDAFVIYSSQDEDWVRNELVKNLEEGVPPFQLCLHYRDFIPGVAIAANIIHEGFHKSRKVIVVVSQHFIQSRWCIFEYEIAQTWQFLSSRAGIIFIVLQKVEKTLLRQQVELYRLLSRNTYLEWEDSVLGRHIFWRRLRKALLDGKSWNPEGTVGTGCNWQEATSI
Target sequence (Q99836 whole entry, looked up): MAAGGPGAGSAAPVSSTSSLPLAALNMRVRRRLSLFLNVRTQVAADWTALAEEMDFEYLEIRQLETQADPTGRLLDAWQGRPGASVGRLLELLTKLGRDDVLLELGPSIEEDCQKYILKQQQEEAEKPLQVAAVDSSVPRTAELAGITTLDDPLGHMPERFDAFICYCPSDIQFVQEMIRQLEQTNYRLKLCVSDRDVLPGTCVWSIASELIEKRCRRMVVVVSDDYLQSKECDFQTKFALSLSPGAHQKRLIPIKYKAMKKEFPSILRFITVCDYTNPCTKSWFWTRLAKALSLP
MC4R antag cAMP: antagonists of human melanocortin 4 receptor (MC4R); P32245; MC4R-expressing cells, MTII-stimulated cAMP, LANCE TR-FRET; inhibition, % at 6.5 µM; actives 0.48% (n = 360,000); AID 540295;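 active = inhibition above its plate's cutoff, the mean of tested wells on that plate plus 3 SD, cut at about 29% in these data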;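 note: 0% = Melanotan II alone and 100% = Melanotan II plus saturating MCL0020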
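Assay system: human MC4R-expressing U2OS cells; reagent: Melanotan II stimulation of cells; dosing: 6.5 µM single dose; timing: compound 30 min, challenge 1 h, detection 1 h; signal: TR-FRET cAMP assay; replicates: one well per compound, no replicates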
TLR9-MyD88 block: inhibitors of human TLR9-MyD88 binding; actives 0.21% (n = 340,000); CHO BLA complementation TLR9-MyD88, CCF4 FRET ratio; inhibition, % at 4.98 µM; AID 504734;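 active = inhibition above the mean over all tested compounds plus 3 SD, cut at about 21% in these data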;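 note: 0% = DMSO only wells and 100% = clavulanate BLA inhibitor control wells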
MC4R ag barr: activates human MC4R beta-arrestin recruitment; P32245; U2OS MC4R beta-arrestin complementation, luminescence; percent of melanotan II response, DMSO zero; activation, % at 8.9 µM; actives 0.98% (n = 360,000);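 active = activation above a per-plate cutoff, the mean activation of sample wells on that plate plus 3 SD, cut at about 8% in these data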
MIN6 prolif: MIN6 beta-cell proliferation induction | MIN6 cells proliferation, ATPlite luminescence, 48 h; cells starved in 0.2% serum; 100% = growth in 10% serum | proliferation, % at 10 µM | actives 0.29% (n = 330,000) | AID 2380;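 active = compounds whose signal lies at least 3.5 SD above the mean of all wells on their plate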;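 note: 0% = DMSO-treated cells in low-serum medium and 100% = 10% serum control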
NOD2 RIPK2 PPI: inhibitors of human NOD2-RIPK2 interaction; O43353; CHO BLA complementation NOD2-RIPK2, CCF4 ratio; inhibition, % at 4.98 µM; actives 0.38% (n = 360,000); AID 624267; in the data active = inhibition above about 21%;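 note: 0% = vehicle only and 100% = reference blocker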
TLR9-MyD88 conf: TLR9-MyD88 interaction inhibition, confirmation; CHO TLR9/MyD88 BLA complementation, CCF4 FRET ratio; actives 51% (n = 680); inhibition, % at 4.98 µM; shares compounds with TLR9-MyD88 block;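 active = mean inhibition across three repeats above about 21% taken from the earlier screen, limit read from the data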;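 note: blue over green emission ratio reports constitutive TLR9 MyD88 association via BLA complementation; 0% = DMSO vehicle wells and 100% = clavulanate BLA inhibitor wells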
BLA counter-1: non-selective beta-lactamase inhibitors in TLR9-MyD88 counter-screen. inhibition, % at 4.98 µM. CHO-BLA cells, CCF4 FRET ratio, BLA reporter. shares compounds with TLR9-MyD88 block. actives 7% (n = 680). AID 540251;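 active = mean inhibition above a 50% cutoff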;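 note: counterscreen of TLR9-MyD88 hits on CMV-driven BLA in CHO-K1 cells; 0% = DMSO alone and 100% = clavulanate blocking BLA; higher means less blue over green ratio so more BLA blockade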
TLR9 CHO tox: counter-screen for TLR9-MyD88 inhibitors: cytotoxicity in CHO cells | luminescence | actives 39% (n = 680) | inhibition, % at 4.98 µM | AID 588336 | shares compounds with TLR9-MyD88 block; in the data active = inhibition above about 11%
U2OS cAMP counter: U2OS forskolin cAMP inhibition counter-screen | parental U2OS, LANCE TR-FRET | inhibition, % at 6.5 µM | shares compounds with MC4R antag cAMP | actives 26% (n = 1,600);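 active = mean inhibition over triplicates above the low-control well mean plus 3 SD, set per campaign, cut at about 13% in these data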;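 note: signal is single emission at 671 nm which falls as cellular cAMP rises; 0% = forskolin-stimulated wells and 100% = buffer without forskolin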
MC4R antag conf: human MC4R cAMP antagonism confirmation. shares compounds with MC4R antag cAMP. MC4R-expressing cells, MTII-stimulated cAMP, TR-FRET. inhibition, % at 6.5 µM. actives 27% (n = 1,600); in the data active = inhibition above about 29%;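 note: 0% = agonist stimulated wells alone and 100% = agonist stimulated wells plus saturating reference antagonist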
NOD2-RIPK2 conf: confirmation of human NOD2-RIPK2 interaction inhibitors; CHO cells, NOD2-RIPK2 BLA complementation, CCF4 FRET; actives 70% (n = 1,200); inhibition, % at 4.98 µM; shares compounds with NOD2 RIPK2 PPI;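 active = mean inhibition across replicates above a set limit taken from the earlier primary screen, cut at about 21% in these data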;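 note: 0% = DMSO-only wells and the high end = clavulanate BLA-blocked wells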
BLA counter-2: NOD2-RIPK2 counterscreen BLA reporter activity; inhibition, % at 4.98 µM; AID 624371; actives 57% (n = 1,200); CHO BLA reporter, CCF4 FRET ratio; shares compounds with NOD2 RIPK2 PPI;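 active = mean inhibition above the low-control mean inhibition plus three low-control SD, cut at about 11% in these data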;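 note: 0% = DMSO only wells and 100% = clavulanate high control wells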
* hit, by the source's call; x = no result shown.

SMILES	TLR4-MyD88 BLA	MC4R antag cAMP	TLR9-MyD88 block	MC4R ag barr	MIN6 prolif	NOD2 RIPK2 PPI	TLR9-MyD88 conf	BLA counter-1	TLR9 CHO tox	NOD2-RIPK2 conf	BLA counter-2	others
N#Cc1c(-c2cccs2)nc(SCc2ccc(Cl)cc2)[nH]c1=O	10	58*	1	0	-5	7	x	x	x	x	x	U2OS cAMP counter=43*;MC4R antag conf=80*
Cc1nnsc1S(=O)(=O)Cc1ccccc1C(F)(F)F	8	4	-8	-2	-2	-1	x	x	x	x	x
COc1ccc(NC(=O)c2cc(-c3cc(Cl)ccc3OC)n[nH]2)cc1OC	x	16	x	0	x	1	x	x	x	x	x
O=C1NC2CCCCC2NC1CC(=O)N1CCN(c2ccccc2)CC1 (centres undefined)	0	x	x	x	x	x	x	x	x	x	x
COc1ccc(/C=N/Nc2nc(N3CCCC3)nc(N3CCCC3)n2)cc1	-3	15	1	-1	x	0	x	x	x	x	x
CC(=O)Oc1ccc(N2C(=O)c3cccc4c([N+](=O)[O-])ccc(c34)C2=O)cc1	x	-2	23*	-3	-5	10	32*	43	85*	x	x
COc1cc2c(cc1OC)C(c1ccc(-c3cc(Cl)ccc3Cl)o1)=NCC2	-2	-10	-8	1	-7	-9	x	x	x	x	x
COC(=O)C(C(=O)OC)c1ccccc1NC(=O)OCc1ccccc1	x	x	x	x	x	-12	x	x	x	x	x
CCOC(=O)n1c(=O)n(Cc2c(Cl)cccc2Cl)c2ccccc21	9	2	24*	-1	-2	23*	9	12	0	29*	27*
COC(=O)c1ccc(NS(=O)(=O)c2ccc(S(=O)(=O)N3CCOCC3)cc2)cc1	x	6	8	-2	-2	-1	x	x	x	x	x
Cc1ccc(NC(=O)c2cc(N3C(=O)C=CC3=O)ccc2N2CCOCC2)cc1Cl	1	54*	32*	-1	x	-1	55*	18	97*	x	x	U2OS cAMP counter=-1;MC4R antag conf=41*
O=C(NCC(=O)N(Cc1ccccc1)C(C(=O)NC1CCCC1)c1ccco1)c1ccco1 (centres undefined)	-3	0	1	-3	-1	4	x	x	x	x	x
COc1ccc(C(=O)/C=C/C(=O)N(CC(=O)NC2CCCCC2)CC2CCCO2)c(O)c1 (centres undefined)	23	15	26*	-5	-5	87*	34*	20	97*	93*	22*
CN1CCN(C2Cc3ccccc3Sc3ccc(Cl)cc32)CC1 (centres undefined)	x	-2	-7	4	-8	14	x	x	x	x	x
O=C(NCCN1C(=O)S/C(=C\c2ccc(Cl)c([N+](=O)[O-])c2)C1=O)C1=COCCO1	x	29*	24*	-4	-7	39*	11	2	5	63*	-2	U2OS cAMP counter=9;MC4R antag conf=8
COc1cccc(C(=O)C(CCC#N)c2ccccc2)c1 (centres undefined)	x	0	-5	0	x	-4	x	x	x	x	x
Cc1cc(C)c(O)c(-c2cc(C(=O)Nc3c(C)n(C)n(-c4ccccc4)c3=O)[nH]n2)c1	x	-1	-34	-1	-3	4	x	x	x	x	x
CC(=O)Oc1c(-c2ccc(Br)o2)oc2ccccc2c1=O	x	9	27*	-2	-4	25*	17	16	-2	35*	34*
O=C(CN1CCN(c2ccc(O)cc2)CC1)Nc1cc([N+](=O)[O-])ccc1Cl	-8	4	7	-1	-3	-7	x	x	x	x	x
Nc1ccc2nc(-c3ccccc3)c(-c3ccccc3)nc2c1	x	1	38*	-1	-4	44*	33*	35	2	60*	68*
COc1ccc(N(C=O)C(C(=O)Nc2c(C)cccc2C)c2ccccc2)cc1 (centres undefined)	x	9	11	0	-1	4	x	x	x	x	x
CCn1c2ccccc2c2cc(/C=N/NC(=O)c3ccc(O)cc3)ccc21	-7	29*	11	5	0	4	x	x	x	x	x	U2OS cAMP counter=6;MC4R antag conf=9
Cn1c(NC(=O)Cc2ccc(F)cc2)cc(=O)n(C)c1=O	11	17	-8	0	-3	-8	x	x	x	x	x
O=[N+]([O-])c1ccc(N/N=C/C=C/c2ccco2)cc1	x	7	40*	-2	-6	55*	37*	39	-3	63*	68*
CCCCN(C(=O)c1c(-c2ccccc2)noc1C)c1c(N)n(CCC)c(=O)[nH]c1=O	x	8	8	0	-1	-4	x	x	x	x	x
SMILES	TLR4-MyD88 BLA	MC4R antag cAMP	TLR9-MyD88 block	MC4R ag barr	MIN6 prolif	NOD2 RIPK2 PPI	TLR9-MyD88 conf	BLA counter-1	TLR9 CHO tox	NOD2-RIPK2 conf	BLA counter-2	others
CC(C)Oc1ccc(C(=O)Nc2ccc(NC(=O)c3ccco3)c(Cl)c2)cc1	0	-2	5	2	-1	-4	x	x	x	x	x
O=C1C(SCCO)=C(SCCO)C(=O)c2ccccc21	x	97*	64*	-4	-8	84*	84*	17	99*	92*	34*	U2OS cAMP counter=102*;MC4R antag conf=143*
O=C1N=C(N2CCC(Cc3ccccc3)CC2)S/C1=C/c1cn[nH]c1-c1ccccc1	-5	5	6	2	-4	6	x	x	x	x	x
Cc1ccccc1NC(=O)Cc1nc(COC(=O)c2ccc(S(C)(=O)=O)c([N+](=O)[O-])c2)cs1	x	-43	25*	-6	-8	45*	17	6	84*	50*	11*
Cc1nn(C)cc1CNC(=O)/C=C/c1cnn(C)c1	-12	-2	-1	-1	x	-12	x	x	x	x	x
CCCc1cc(=O)oc2cc(C)cc(OC(C)C(=O)NCc3ccncc3)c12 (centres undefined)	x	24	1	-2	3	5	x	x	x	x	x
O=[N+]([O-])c1cccnc1S(=O)(=O)c1ccccc1	x	33*	0	2	-5	18	x	x	x	x	x	U2OS cAMP counter=14*;MC4R antag conf=38*

Bioassay records from PubChem BioAssay.
